# From ChEMBL document CHEMBL1157832, “Cytotoxic effects of tanshinones from Salvia miltiorrhiza on doxorubicin-resistant human liver cancer cells” (J Nat Prod, 2010)
# Activity calls are given as the source filed them. The rule behind the calls is not given here.
# Columns and labels:
# HepG2 [1] = test: Inhibition of […] doxorubicin efflux in doxorubicin resistant human HepG2 cells uM by flow cytometry; assay type: cell-based
# Hep 3B2 [2] = test: Induction of apoptosis in human Hep3B cells deficient in p53 gene assessed as caspase 3 activation; assay type: functional, cell-based
# How it was run: (§1)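 Cells were treated for 24 h, with etoposide as positive control. Cells (1 × 10^7) were lysed for 2 h at 4 °C and spun at 16000g for 10 min. The supernatant was mixed with assay buffer and the colorimetric substrate […], and pNA release was read at 405 nm. Soluble protein was determined by BCA.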
# HepG2 [3] = test: Induction of apoptosis in human HepG2 cells expressing wild type p53 gene assessed as caspase 3 activation; assay type: functional, cell-based; how it was run: as §1
# P-gp (ABCB1) [4] = molecular target: T1, P-gp (ABCB1) (Homo sapiens, UniProt P08183); test: Inhibition of P-gp in doxorubicin-resistant human HepG2 cells assessed as potentiation of doxorubicin cytostatic effect at 25 uM by MTT assay; assay type: cell-based; conditions: probe doxorubicin
# T1 sequence (P08183 whole entry): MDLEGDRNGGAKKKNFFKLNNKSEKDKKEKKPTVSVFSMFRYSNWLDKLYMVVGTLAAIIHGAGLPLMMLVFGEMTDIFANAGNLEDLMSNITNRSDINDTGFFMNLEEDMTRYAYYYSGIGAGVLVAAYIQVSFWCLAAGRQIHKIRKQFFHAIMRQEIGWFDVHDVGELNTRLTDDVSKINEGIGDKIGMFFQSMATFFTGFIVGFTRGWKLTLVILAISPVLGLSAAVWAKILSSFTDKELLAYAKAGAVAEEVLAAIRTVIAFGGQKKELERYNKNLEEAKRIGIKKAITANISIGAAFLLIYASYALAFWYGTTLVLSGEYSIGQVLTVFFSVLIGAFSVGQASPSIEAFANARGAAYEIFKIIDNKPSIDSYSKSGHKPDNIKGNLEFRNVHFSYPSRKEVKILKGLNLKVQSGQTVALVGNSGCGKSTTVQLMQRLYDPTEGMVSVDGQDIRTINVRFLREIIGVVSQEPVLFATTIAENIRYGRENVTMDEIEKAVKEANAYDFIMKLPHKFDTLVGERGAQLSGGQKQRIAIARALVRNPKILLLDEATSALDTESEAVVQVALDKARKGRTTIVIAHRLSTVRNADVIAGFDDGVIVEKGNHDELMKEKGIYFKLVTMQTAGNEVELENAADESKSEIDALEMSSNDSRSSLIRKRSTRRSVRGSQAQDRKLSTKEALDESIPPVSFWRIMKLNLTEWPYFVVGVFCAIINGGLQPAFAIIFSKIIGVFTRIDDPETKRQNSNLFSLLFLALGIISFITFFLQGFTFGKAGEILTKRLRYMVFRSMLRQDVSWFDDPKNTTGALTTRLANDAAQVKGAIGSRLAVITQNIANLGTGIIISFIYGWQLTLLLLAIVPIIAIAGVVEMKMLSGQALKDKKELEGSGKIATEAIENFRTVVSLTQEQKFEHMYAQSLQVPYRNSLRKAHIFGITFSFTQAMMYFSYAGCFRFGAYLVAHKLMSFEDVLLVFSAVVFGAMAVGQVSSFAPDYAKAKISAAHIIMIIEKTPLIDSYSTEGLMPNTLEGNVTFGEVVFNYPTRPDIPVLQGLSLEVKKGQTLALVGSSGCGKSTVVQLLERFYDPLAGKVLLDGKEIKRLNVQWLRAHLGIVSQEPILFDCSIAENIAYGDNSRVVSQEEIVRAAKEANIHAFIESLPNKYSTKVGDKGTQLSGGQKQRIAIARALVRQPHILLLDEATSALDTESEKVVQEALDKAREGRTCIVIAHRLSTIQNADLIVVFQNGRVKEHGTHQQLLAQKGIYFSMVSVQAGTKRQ
# How it was run: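 R-HepG2 cells (doxorubicin-selected HepG2 subclone kept in RPMI 1640 with 1.2 µM doxorubicin) co-treated with compound and doxorubicin; growth read by MTT (0.5 mg/mL, 3 h, 570 nm). Interaction scored by Chou–Talalay combination index at EC20/EC50 levels, Loewe additivity and Bliss independence.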
# HepG2 [5] = test: Induction of apoptosis in human HepG2 cells expressing wild type p53 gene assessed as PARP cleavage by Western blot; assay type: functional, cell-based
# How it was run: (§2)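 Cells treated 24 h, then lysed in Tris 50 mM/NaCl 100 mM/EDTA 5 mM/pyrophosphate 67 mM/1% Triton X-100, pH 7.5, with protease inhibitors. 20 µg soluble protein on 8% SDS-PAGE, nitrocellulose transfer, anti-PARP 1:1000 overnight at 4 °C, HRP anti-rabbit 1:2000 1 h, ECL. β-actin reprobe as loading reference; band densitometry; n = 3.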
# HepG2 [6] = test: Effect on MRP2 protein expression in human HepG2 cells expressing wild type p53 gene at 25 uM after 24 hrs by Western blot; assay type: functional, cell-based
# How it was run: (§3)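 HepG2 cells (MEM, 10% FBS) exposed to 25 µM for 24 h; lysates run on SDS-PAGE, transferred to nitrocellulose and probed with anti-MRP1 or anti-MRP2 antibodies, ECL detection. DMSO final 0.25% (v/v).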
# HepG2 [7] = test: Effect on MRP1 protein expression in human HepG2 cells expressing wild type p53 gene at 25 uM after 24 hrs by Western blot; assay type: functional, cell-based; how it was run: as §3
# [8] = Cytotoxicity against human THLE3 cells by MTT assay; assay type: cell-based
# How it was run: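 THLE-3 immortalized liver cells cultured in BEGM kit medium, 37 °C, 5% CO2; 9 × 10^3 cells/well. After compound incubation, MTT (0.5 mg/mL) added for 3 h at 37 °C; formazan dissolved in DMSO and read at 570 nm. Untreated cells as vehicle control; DMSO final 0.25% (v/v). EC50 of growth inhibition, n = 3.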
# PLC-PRF-5 [9] = test: Induction of apoptosis in human PLC/PRF/5 cells expressing mutant p53 gene (codon 249) assessed as caspase 3 activation; assay type: functional, cell-based
# How it was run: (§4)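 After 24 h treatment, 1 × 10^7 cells lysed 2 h at 4 °C and spun at 16000g for 10 min. Supernatant incubated with caspase-3 substrate […], pNA release read at 405 nm, and protein measured by BCA. Activity expressed as fold of control; etoposide as positive control.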
# Hep 3B2 [10] = test: Induction of apoptosis in human Hep3B cells deficient in p53 gene assessed as PARP cleavage by Western blot; assay type: functional, cell-based; how it was run: as §2
# PLC-PRF-5 [11] = test: Induction of apoptosis in human PLC/PRF/5 cells expressing mutant p53 gene (codon 249) assessed as PARP cleavage by Western blot; assay type: functional, cell-based; how it was run: as §2
# [12] = Cytotoxicity against human Hep3B cells deficient in p53 gene by MTT assay; assay type: functional, cell-based, Hep 3B2
# How it was run: (§5)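 Proliferation was measured by MTT. Cells were seeded at 9 × 10^3 per well and exposed to drug for an unstated period. MTT (0.5 mg/mL) was then added for 3 h at 37 °C, formazan was dissolved in DMSO, and absorbance was read at 570 nm against untreated vehicle controls (final DMSO 0.25% v/v). HepG2 was grown in MEM. Hep3B and PLC/PRF/5 were grown in DMEM with nonessential amino acids and 10% FBS. The doxorubicin-resistant HepG2 subclone was grown in RPMI 1640 with 10% FBS plus 1.2 µM doxorubicin to maintain Pgp.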
# HepG2 [13] = test: Cytotoxicity against doxorubicin resistant human HepG2 cells expressing wild type p53 gene by MTT assay; assay type: functional, cell-based; how it was run: as §5
# HepG2 [14] = test: Cytotoxicity against human HepG2 cells expressing wild type p53 gene by MTT assay; assay type: functional, cell-based; how it was run: as §5
# PLC-PRF-5 [15] = test: Induction of apoptosis in human PLC/PRF/5 cells expressing mutant p53 gene (codon 249) assessed as caspase 3 activation at 6.25 uM relative to control; assay type: functional; how it was run: as §4
# HepG2 [16] = test: Induction of apoptosis in human HepG2 cells expressing wild type p53 gene assessed as caspase 3 activation at 6.25 uM relative to control; assay type: functional; how it was run: as §4
# [17] = Cytotoxicity against human PLC/PRF/5 cells expressing mutant p53 gene (codon 249) by MTT assay; assay type: functional, cell-based; how it was run: as §5
# [18] = molecular target: T2, Multidrug resistance-associated protein 1 (Homo sapiens, UniProt P33527); test: Inhibition of MRP1-mediated doxorubicin efflux in doxorubicin resistant human HepG2 cells at 10 to 100 uM by flow cytometry; assay type: cell-based
# T2 sequence (P33527 whole entry): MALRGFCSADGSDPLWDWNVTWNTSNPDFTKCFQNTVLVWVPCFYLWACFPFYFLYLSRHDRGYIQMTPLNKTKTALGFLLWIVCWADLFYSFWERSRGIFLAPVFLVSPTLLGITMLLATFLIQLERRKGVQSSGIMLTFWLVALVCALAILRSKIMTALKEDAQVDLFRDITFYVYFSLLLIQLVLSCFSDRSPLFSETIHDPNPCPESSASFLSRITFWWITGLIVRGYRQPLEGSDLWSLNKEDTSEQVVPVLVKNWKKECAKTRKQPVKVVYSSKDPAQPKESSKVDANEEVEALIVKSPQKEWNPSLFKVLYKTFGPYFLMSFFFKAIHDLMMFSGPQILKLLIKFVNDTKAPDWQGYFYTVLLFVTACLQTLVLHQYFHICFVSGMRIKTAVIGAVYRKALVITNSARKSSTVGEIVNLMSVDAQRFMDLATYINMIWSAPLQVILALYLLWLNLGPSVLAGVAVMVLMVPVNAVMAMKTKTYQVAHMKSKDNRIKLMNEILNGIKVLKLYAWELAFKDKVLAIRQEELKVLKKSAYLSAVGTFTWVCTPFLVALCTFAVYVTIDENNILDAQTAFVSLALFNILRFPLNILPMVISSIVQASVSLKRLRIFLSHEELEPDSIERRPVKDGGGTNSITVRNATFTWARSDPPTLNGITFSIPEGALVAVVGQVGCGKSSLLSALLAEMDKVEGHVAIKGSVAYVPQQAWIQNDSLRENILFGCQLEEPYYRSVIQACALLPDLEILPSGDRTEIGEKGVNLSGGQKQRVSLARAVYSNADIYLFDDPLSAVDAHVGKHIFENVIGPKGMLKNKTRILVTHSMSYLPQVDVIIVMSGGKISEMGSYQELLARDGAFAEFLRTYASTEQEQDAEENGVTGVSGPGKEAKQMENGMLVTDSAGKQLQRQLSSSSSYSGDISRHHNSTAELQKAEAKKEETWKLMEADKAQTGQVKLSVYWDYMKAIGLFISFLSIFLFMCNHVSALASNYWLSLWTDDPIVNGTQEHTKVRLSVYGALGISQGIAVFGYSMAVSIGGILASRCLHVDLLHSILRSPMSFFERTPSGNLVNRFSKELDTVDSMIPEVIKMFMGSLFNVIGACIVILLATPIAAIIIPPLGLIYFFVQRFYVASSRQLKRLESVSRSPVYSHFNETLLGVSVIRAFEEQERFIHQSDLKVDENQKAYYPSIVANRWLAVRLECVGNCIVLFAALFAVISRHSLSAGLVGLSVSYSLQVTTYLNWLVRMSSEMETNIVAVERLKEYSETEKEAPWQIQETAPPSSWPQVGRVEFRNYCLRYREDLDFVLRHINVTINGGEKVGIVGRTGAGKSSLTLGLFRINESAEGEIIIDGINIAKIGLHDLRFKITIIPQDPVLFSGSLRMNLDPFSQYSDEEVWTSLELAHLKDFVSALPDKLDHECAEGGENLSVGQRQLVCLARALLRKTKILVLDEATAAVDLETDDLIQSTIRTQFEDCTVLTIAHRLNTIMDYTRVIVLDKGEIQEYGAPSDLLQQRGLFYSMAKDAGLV
# [19] = molecular target: T2, Multidrug resistance-associated protein 1; test: Inhibition of MRP1-mediated doxorubicin efflux in doxorubicin resistant human HepG2 cells at 100 uM by flow cytometry; assay type: cell-based; conditions: hepg2, 100 µM
# P-gp (ABCB1) [20] = molecular target: T1, P-gp (ABCB1); test: Inhibition of P-gp in doxorubicin-resistant human HepG2 cells assessed as potentiation of doxorubicin cytostatic effect at 6.25 uM by MTT assay; assay type: cell-based; conditions: probe doxorubicin
Compound,Activity (Hep 3B2 [2]),Activity (HepG2 [3]),Activity (HepG2 [5]),Activity (HepG2 [6]),Activity (HepG2 [7]),EC50 [8] [µM],Activity (Hep 3B2 [10]),EC50 [12] [µM],EC50 (HepG2 [13]) [µM],EC50 (HepG2 [14]) [µM],EC50 [17] [µM],other results
C=C(CC)C(=O)c1ccc(OCC(=O)O)c(Cl)c1Cl,,,,,,,,,,,,inhibition (HepG2 [1]): Active
COc1cc([C@@H]2c3cc4c(cc3[C@@H](O[C@@H]3O[C@@H]5CO[C@@H](C)O[C@H]5[C@H](O)[C@H]3O)[C@H]3COC(=O)[C@H]23)OCO4)cc(OC)c1O,inactive,Active,,,,,,,,,,
C[C@H]1COC2=C1C(=O)C(=O)c1c2ccc2c1CCCC2(C)C [CRYPTOTANSHINONE],inactive,Active,Dose-dependent effect,inactive,inactive,22.9,inactive,,,,,inhibition at 25 µM (P-gp (ABCB1) [4]): 50%; Activity (PLC-PRF-5 [9]): Dose-dependent effect
Cc1cccc2c3c(ccc12)C1=C(C(=O)C3=O)[C@@H](C)CO1 [DIHYDROTANSHINONE I],inactive,Active,Dose-dependent effect,inactive,inactive,6.5,inactive,5.5,4.7,2.5,> 10,Activity (PLC-PRF-5 [11]): Active; fold change (FC) (PLC-PRF-5 [15]): 2.5; fold change (FC) (HepG2 [16]): 2
COc1cccc2c1C(=O)c1c(O)c3c(c(O)c1C2=O)C[C@@](O)(C(=O)CO)C[C@@H]3O[C@H]1C[C@H](N)[C@H](O)[C@H](C)O1 [DOXORUBICIN],,,,,,,,5.6,> 10,6.1,> 10,
COc1ccc2c(c1)c(CC(=O)O)c(C)n2C(=O)c1ccc(Cl)cc1 [INDOMETHACIN],,,,,,,,,,,,inhibition (INH) [18]: Not Active; inhibition (INH) [19]: Active
Cc1coc2c1C(=O)C(=O)c1c-2ccc2c1CCCC2(C)C [TANSHINONE IIA],inactive,Active,Dose-dependent effect,inactive,inactive,57.5,inactive,,,,,
Cc1coc2c1C(=O)C(=O)c1c-2ccc2c(C)cccc12 [TANSHINONE I],inactive,Active,Dose-dependent effect,inactive,inactive,74.1,inactive,> 10,> 10,6.3,> 10,Activity (PLC-PRF-5 [11]): Active; inhibition at 6.25 µM (P-gp (ABCB1) [20]): 50%
